Measurements: ChEMBL document CHEMBL1150769, “Aroyl hydrazones of 2-phenylindole-3-carbaldehydes as novel antimitotic agents” (Bioorg Med Chem, 2008)
Activity calls are given as the source filed them. No cut-off for these calls is given here.

Assays:
MDA-MB-231 [1] = experiment: Antiproliferative activity against human MDA-MB-231 cells after 4 days by microplate assay; type: functional, cell-based; details: MDA-MB-231, 96 h
Outline: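 MDA-MB 231 cells grown in McCoy-5a with L-glutamine, gentamycin, NaHCO3 and 5% FCS; 2–3 days growth at 37 °C, 5% CO2 before compound in fresh medium (controls 0.1% DMF); about 4 days exposure; 1% glutaric dialdehyde fixation, 0.02% crystal violet, 70% EtOH elution, OD 578 nm; mean of two experiments with 16–24 replicates.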

MCF7 = experiment: Antiproliferative activity against human MCF7 cells after 5 days by microplate assay; type: functional, cell-based; details: MCF7, 120 h
Outline: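 MCF-7 cells grown in EMEM with sodium pyruvate, gentamycin, NaHCO3, phenol red and 10% FCS; seeded in 96-well plates and grown 2–3 days at 37 °C, 5% CO2, then medium with compound (DMF stock; controls 0.1% DMF) for 5 days; glutaric dialdehyde fixation, 0.02% crystal violet stain, ethanol extraction, OD 578 nm; mean of two experiments, 16–24 replicates.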

HL-60 [2] = experiment: Antiproliferative activity against human HL60 cells after 48 hrs by MTT assay; type: functional, cell-based; details: HL-60, 48 h
Outline: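 HL-60 human leukemia cells kept in log growth in RPMI 1640 with 10% FCS, penicillin G and streptomycin; treated for 48 h; growth read by MTT assay; IC50 = 50% and IC90 = 90% inhibition of cell growth; values given ± SD.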

U373 MG [3] = experiment: Antiproliferative activity against human U373 MG cells after 72 hrs; type: functional, cell-based; details: U-373MG ATCC
Outline: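 Human U-373 MG glioblastoma cells grown in EMEM with sodium pyruvate, gentamycin, NaHCO3, phenol red and 5% FCS. Exposure was continuous at 10, 50, 100 and 200 nM, with DMF in the controls. Plates were fixed with glutaric dialdehyde at intervals and stained together with crystal violet. Absorbance read at 578 nm; corrected T/C% = (T − C0)/(C − C0) × 100.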

HL-60 [4] = experiment: Induction of apoptosis in human HL60 cells assessed as increase in caspase 3 activation at 1 uM after 24 hrs; type: functional, cell-based
HL-60 [5] = experiment: Induction of apoptosis in human HL60 cells assessed as increase in caspase 9 activation at 1 uM after 24 hrs; type: functional, cell-based
HL-60 [6] = experiment: Induction of apoptosis in human HL60 cells assessed as increase in caspase 3 activation at 500 nM after 24 hrs; type: functional, cell-based
Outline: (§1)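 HL-60 cells (3 million at 5 × 10^5 cells/mL) treated 24 h at 37 °C, 5% CO2; hypotonic Hepes/DTT/EDTA/CHAPS lysates on ice; Ac-DMQD-AMC (1.0 μM final) cleaved 60 min at 30 °C; released AMC separated by RP-HPLC, quantified fluorometrically (ex 355 or 400, em 435 nm) against AMC standards; activity in pmol/min/mg; means of three experiments ± SD.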

MDA-MB-231 [7] = experiment: Cell cycle arrest in human MDA-MB-231 cells assessed as decrease in accumulation at G1/G0 phase after 24 hrs by flow cytometry; type: functional, cell-based
Outline: (§2)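 MDA-MB 231 cells at 70–80% confluence in 75 cm2 flasks exposed 24 h (DMF vehicle, 0.1% final); trypsinized, fixed in ice-cold 70% EtOH, DNA extraction buffer, propidium iodide stain ≥30 min at room temperature; 8000–15,000 events analysed by flow cytometry for sub-G1, G1/G0, S and G2/M fractions; representative of two experiments.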

MDA-MB-231 [8] = experiment: Cell cycle arrest in human MDA-MB-231 cells assessed as increase in accumulation at G2/M phase after 24 hrs by flow cytometry; type: functional, cell-based; outline: as §2
U373 MG [9] = experiment: Antiproliferative activity against human U373 MG cells at 10 nM; type: functional, cell-based; details: U-373MG ATCC
Outline: (§3)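 U-373 MG glioblastoma cells in EMEM-type medium with 5% FCS under permanent exposure to 10–200 nM; plates fixed with glutaric dialdehyde at various times, stored cold, then crystal violet stained together; absorbance expressed as corrected T/C = (T − C0)/(C − C0) × 100 (%).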

U373 MG [10] = experiment: Antiproliferative activity against human U373 MG cells at 200 nM after 100 hrs; type: functional, cell-based; details: U-373MG ATCC
Outline: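 Confluent (resting) U-373 MG cultures exposed to compound, with DMSO solvent controls, for up to ~150 h; crystal violet staining of fixed cells at various times; effect expressed as cytocidal effect (%) versus time.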

HL-60 [11] = experiment: Induction of apoptosis in human HL60 cells assessed as caspase 3 activation at 100 nM after 24 hrs; type: functional, cell-based; outline: as §1
HL-60 [12] = experiment: Induction of apoptosis in human HL60 cells assessed as increase in caspase 3 activation at 2.0 uM after 24 hrs; type: functional
U373 MG [13] = experiment: Antiproliferative activity against human U373 MG cells at 50 nM after 72 hrs; type: functional, cell-based; details: U-373MG ATCC; outline: as §3
U-87 MG [14] = experiment: Effect on cell morphology in human U87 MG cells assessed as disruption of microtubule network at 50 nM by confocal fluorescence microscopy; type: functional, cell-based; details: U-87MG ATCC
Outline: (§4)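 U-87 MG cells at 75% confluence in chamber slides treated 3 h at 37 °C (EtOH vehicle); fixed in 4% paraformaldehyde, permeabilized with 1% Triton X-100; α-tubulin immunostained (Cy5 secondary), nuclei with SYTOX Green; imaged by confocal laser scanning microscopy.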

[15] = Inhibition of tubulin polymerization at 5 uM by microplate assay
[16] = Inhibition of tubulin polymerization at 5 uM by microplate assay
Outline: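 Tubulin suspended in cold G-PEM buffer with 5% glycerol and depolymerised at 0 °C. It was added to compound that had been diluted 1:10 from DMSO stock into G-PEM in wells prewarmed to 37 °C. Turbidity was read at 355 nm every minute for 28–30 min at 37 °C. Solvent controls held 1% DMSO; colchicine (5 µM) and paclitaxel (2 µM) were run as references.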

U-87 MG [17] = experiment: Effect on cell morphology in human U87 MG cells assessed as disruption of microtubule network at 10 nM by confocal fluorescence microscopy; type: functional, cell-based; details: U-87MG ATCC; outline: as §4

SMILES | IC50 (MDA-MB-231 [1]) [nM] | IC50 (MCF7) [nM] | also measured
CCCCc1ccc2[nH]c(-c3ccc(OC)cc3)c(/C=N/NC(=O)c3ccc(OC)cc3)c2c1 | 61 | 226 | 
CCCCc1ccc2[nH]c(-c3ccc(OC)cc3)c(/C=N/NC(=O)c3ccc(Cl)cc3)c2c1 | 90 | 220 | 
CCCCc1ccc2[nH]c(-c3ccc(OC)cc3)c(/C=N/NC(=O)c3cccc(OC)c3)c2c1 | 55 |  | 
CCCCc1ccc2[nH]c(-c3ccc(OC)cc3)c(/C=N/NC(=O)c3ccccn3)c2c1 | 34 | 160 | IC50 (HL-60 [2]): 213 nM; IC90 (HL-60 [2]): 333 nM
C=C(C)[C@H]1Cc2c(ccc3c2O[C@@H]2COc4cc(OC)c(OC)cc4[C@@H]2C3=O)O1 |  |  | Activity (U373 MG [3]): Active
CCCCc1ccc2[nH]c(-c3ccc(C(F)(F)F)cc3)c(/C=N/NC(=O)c3ccccn3)c2c1 | 260 | 310 | 
CCCCc1ccc2[nH]c(-c3ccc(C(F)(F)F)cc3)c(/C=N/NC(=O)c3ccc([N+](=O)[O-])cc3)c2c1 | 2040 | 6340 | 
CCCCc1ccc2[nH]c(-c3ccc(OC)cc3)c(/C=N/O)c2c1 | 40 | 212 | 
CCCCc1ccc2[nH]c(-c3ccc(CC)cc3)c(/C=N/NC(=O)c3ccncc3)c2c1 | 80 | 150 | 
CCCCc1ccc2[nH]c(-c3ccc(C(F)(F)F)cc3)c(/C=N/NC(=O)c3ccc(Cl)cc3)c2c1 | 329 | 1060 | 
CCCCc1ccc2[nH]c(-c3ccc(C(F)(F)F)cc3)c(/C=N/NC(=O)c3ccncc3)c2c1 | 94 | 100 | Activity (HL-60 [4]): Active; Activity (HL-60 [5]): Active
CCCCc1ccc2[nH]c(-c3ccc(C(F)(F)F)cc3)c(/C=N/NC(=O)c3ccc(OC)cc3)c2c1 | 284 | 618 | 
CCCCc1ccc2[nH]c(-c3ccc(C(F)(F)F)cc3)c(/C=N/NC(=O)c3cccnc3)c2c1 | 97 | 260 | 
CCCCc1ccc2[nH]c(-c3ccc(OC)cc3)c(/C=N/NC(=O)c3ccncc3)c2c1 | 29 | 69 | 
CCCCc1ccc2[nH]c(-c3ccc(OC)cc3)c(/C=N/NC(=O)c3ccccc3OC)c2c1 | 21 | 71 | IC50 (HL-60 [2]): 74 nM; IC90 (HL-60 [2]): 142 nM; Activity (HL-60 [6]): Active
CCCCc1ccc2[nH]c(-c3ccc(OC)cc3)c(/C=N/NC(=O)c3ccccc3)c2c1 | 32 | 130 | Activity (MDA-MB-231 [7]): Active; Activity (MDA-MB-231 [8]): Active
CCCCc1ccc2[nH]c(-c3ccc(C(F)(F)F)cc3)c(/C=N/NC(=O)c3ccccc3)c2c1 | 300 | 460 | 
CCCCc1ccc2[nH]c(-c3ccc(OC)cc3)c(/C=N/NC(=O)c3cccc(O)c3)c2c1 | 30 |  | 
CCCCc1ccc2[nH]c(-c3ccc(OC)cc3)c(/C=N/NC(=O)c3cccnc3)c2c1 | 35 | 75 | Activity (U373 MG [9]): Active; Activity (U373 MG [10]): Active; IC50 (HL-60 [2]): 50 nM; IC90 (HL-60 [2]): 115 nM; Activity (HL-60 [11]): Active
COc1cc([C@@H]2c3cc4c(cc3[C@@H](O[C@@H]3O[C@@H]5CO[C@@H](C)O[C@H]5[C@H](O)[C@H]3O)[C@H]3COC(=O)[C@H]23)OCO4)cc(OC)c1O [ETOPOSIDE] |  |  | IC50 (HL-60 [2]): 315 nM; Activity (HL-60 [12]): 3.37
COc1ccc(-c2[nH]c3ccc(C)cc3c2/C=N/NC(=O)c2ccncc2)cc1 | 290 | 200 | 
CCCCc1ccc2[nH]c(-c3ccc(OC)cc3)c(/C=N/NC(=O)c3ccc(F)cc3)c2c1 | 19 | 84 | Activity (U373 MG [13]): Active; Activity (U373 MG [10]): Active; Activity (U-87 MG [14]): inactive; IC50 (HL-60 [2]): 91 nM; IC90 (HL-60 [2]): 164 nM; Activity (HL-60 [6]): Active
CCCCc1ccc2[nH]c(-c3ccc(CC)cc3)c(/C=N/NC(=O)c3cccnc3)c2c1 | 53 | 100 | 
CC(=O)O[C@H]1C(=O)[C@@]2(C)[C@H]([C@H](OC(=O)c3ccccc3)[C@]3(O)C[C@H](OC(=O)[C@H](O)[C@@H](NC(=O)c4ccccc4)c4ccccc4)C(C)=C1C3(C)C)[C@]1(OC(C)=O)CO[C@@H]1C[C@@H]2O |  |  | Activity [15]: Active
COc1cc2c(c(OC)c1OC)-c1ccc(OC)c(=O)cc1[C@@H](NC(C)=O)CC2 |  |  | Activity [16]: Active
CC[C@]1(O)C[C@H]2CN(CCc3c([nH]c4ccccc34)[C@@](C(=O)OC)(c3cc4c(cc3OC)N(C=O)[C@H]3[C@@](O)(C(=O)OC)[C@H](OC(C)=O)[C@]5(CC)C=CCN6CC[C@]43[C@@H]65)C2)C1 [VINCRISTINE] | 6 | 2 | Activity (U-87 MG [17]): Active
CCCCc1ccc2[nH]c(-c3ccc(OC)cc3)c(/C=N/NC(=O)c3ccc([N+](=O)[O-])cc3)c2c1 | 115 | 312 | 
